# Laboratory results from ChEMBL document CHEMBL4330087, “Synthesis, antimicrobial activity, attenuation of aminoglycoside resistance in MRSA, and ribosomal A-site binding of pyrene-neomycin conjugates” (Eur J Med Chem, 2019).
# Calls of active or inactive are those of the source. The calls are words filed in the database; no cut-off is given here.
# Columns and labels:
# Escherichia coli [1] = test: Antibacterial activity against NEO-sensitive Escherichia coli ATCC 25922 after 15 to 20 hrs by CLSI protocol based microdilution assay; format: functional
# Outline: (§1)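 CLSI broth microdilution on exponential-phase bacteria at ~3×10^5 cells/mL in cation-adjusted Mueller-Hinton broth. Serial 2-fold dilutions gave final concentrations of 50 to 0.78 μM; compound stocks were 10× in 10% DMSO. Incubated at 37 °C for 15-20 h, growth read at A595. Percent inhibition averaged over triplicates; MIC in μM.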
# [2] = tested on: Staphylococcus epidermidis; test: Antibacterial activity against NEO-sensitive Staphylococcus epidermidis 12384 after 15 to 20 hrs by CLSI protocol based microdilution assay; format: functional; outline: as §1
# Ribosomal RNA A-site [3] = test: Binding affinity to rRNA-A site in Escherichia coli S30 extract assessed as inhibition of protein translation after 20 mins; format: nucleic-acid assay
# Ribosomal RNA A-site [4] = test: Binding affinity to rRNA-A site in human MDA-MB-231 cells assessed as inhibition of protein translation; format: cell-based
# Bacillus anthracis = test: Antibacterial activity against NEO-sensitive Bacillus anthracis BA852 after 15 to 20 hrs by CLSI protocol based microdilution assay; format: functional; outline: as §1
# Staphylococcus aureus [5] = test: Antibacterial activity against methicillin-resistant Staphylococcus aureus 33591 after 15 to 20 hrs by CLSI protocol based microdilution assay; format: functional; outline: as §1
# Escherichia coli [6] = test: Antibacterial activity against multidrug-resistant Escherichia coli H4H after 15 to 20 hrs by CLSI protocol based microdilution assay; format: functional; outline: as §1
# Staphylococcus aureus [7] = test: Antibacterial activity against NEO-sensitive Staphylococcus aureus 25923 after 15 to 20 hrs by CLSI protocol based microdilution assay; format: functional; outline: as §1
# [8] = Antibacterial activity against NEO-sensitive Enterobacter cloacae 13047 at 6.25 uM after 15 to 20 hrs by CLSI protocol based microdilution assay relative to control; format: functional, Enterobacter cloacae subsp. cloacae, ATCC 13047
# Outline: (§2)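 Single-concentration screen at 6.25 μM against exponential-phase cultures, in duplicate, with NEO as reference. Enterococcus was grown in BHI broth, M. smegmatis in TS broth with 0.05% Tween 80, and all other strains in TS broth. The 1% DMSO water vehicle was added to broth (background) and culture (growth control). Incubation was 37 °C, humidified, 15-20 h. Result is percent growth inhibition.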
# Listeria monocytogenes = test: Antibacterial activity against NEO-sensitive Listeria monocytogenes ATCC 19115 at 6.25 uM after 15 to 20 hrs by CLSI protocol based microdilution assay relative to control; format: functional; outline: as §2
# Streptococcus pyogenes = test: Antibacterial activity against NEO-resistant Streptococcus pyogenes C203 after 15 to 20 hrs by CLSI protocol based microdilution assay; format: functional; outline: as §1
# Staphylococcus aureus [9] = test: Antibacterial activity against NEO-sensitive Staphylococcus aureus harboring NorA mutant after 15 to 20 hrs by CLSI protocol based microdilution assay; format: functional; outline: as §1
# Escherichia coli [10] = test: Antibacterial activity against NEO-sensitive Escherichia coli harboring TolC mutant after 15 to 20 hrs by CLSI protocol based microdilution assay; format: functional; outline: as §1
# Staphylococcus aureus [11] = test: Antibacterial activity against methicillin-resistant Staphylococcus aureus SU-5 after 15 to 20 hrs by CLSI protocol based microdilution assay; format: functional; outline: as §1
# Staphylococcus aureus [12] = test: Antibacterial activity against methicillin-resistant Staphylococcus aureus A960649 after 15 to 20 hrs by CLSI protocol based microdilution assay; format: functional; outline: as §1
# Staphylococcus aureus [13] = test: Antibacterial activity against methicillin-resistant Staphylococcus aureus M0602 after 15 to 20 hrs by CLSI protocol based microdilution assay; format: functional; outline: as §1
# [14] = tested on: Mycolicibacterium smegmatis; test: Antibacterial activity against NEO-sensitive Mycobacterium smegmatis after 15 to 20 hrs by CLSI protocol based microdilution assay; format: functional; outline: as §1
# Escherichia coli [15] = test: Antibacterial activity against multidrug-resistant Escherichia coli H4H at 6.25 uM after 15 to 20 hrs by CLSI protocol based microdilution assay relative to control; format: functional
# Outline: (§3)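 Exponential-phase cultures were exposed to 6.25 μM compound in duplicate with neomycin as reference, at 37 °C in a humidified incubator for 15-20 h. Broth and culture controls received sterile water with 1% DMSO. Percent growth inhibition was calculated against the growth and background controls.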
# Escherichia coli [16] = test: Antibacterial activity against Escherichia coli O157:H7 at 6.25 uM after 15 to 20 hrs by CLSI protocol based microdilution assay relative to control; format: functional; outline: as §3
# Staphylococcus aureus [17] = test: Antibacterial activity against NEO-sensitive Staphylococcus aureus C2 after 15 to 20 hrs by CLSI protocol based microdilution assay; format: functional
# Outline: (§4)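 CLSI broth microdilution MIC in triplicate on exponential-phase cells, ~3×10^5 cells per mL in cation-adjusted Mueller-Hinton broth. Compound was added from 10× stocks in 10% DMSO as serial 2-fold dilutions, final 50 to 0.78 μM. Plates were incubated at 37 °C, humidified, 15-20 h. Growth was read as absorbance at 595 nm, and percent inhibition was averaged over triplicates.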
# Staphylococcus aureus [18] = test: Antibacterial activity against NEO-sensitive Staphylococcus aureus NRS77 after 15 to 20 hrs by CLSI protocol based microdilution assay; format: functional; outline: as §4
# [19] = Toxicity in Caenorhabditis elegans infected with methicillin-resistant Staphylococcus aureus assessed as effect on nematode larvae viability by measuring decrease in formazan production at 3.13 to 1.56 uM after 24 hrs by MTT assay
# [20] = Toxicity in Caenorhabditis elegans infected with methicillin-resistant Staphylococcus aureus assessed as effect on nematode larvae viability by measuring decrease in formazan production at 6.25 to 50 uM after 24 hrs by MTT assay relative to control
# Staphylococcus aureus [21] = test: Antibacterial activity against NEO-sensitive Staphylococcus aureus C1 after 15 to 20 hrs by CLSI protocol based microdilution assay; format: functional; outline: as §4
# Staphylococcus aureus [22] = test: Antibacterial activity against NEO-sensitive Staphylococcus aureus 6538 after 15 to 20 hrs by CLSI protocol based microdilution assay; format: functional; outline: as §4
Structure (SMILES),MIC (Escherichia coli [1]) [µM],MIC [2] [µM],IC50 (Ribosomal RNA A-site [3]) [nM],IC50 (Ribosomal RNA A-site [4]) [nM],MIC (Bacillus anthracis) [µM],MIC (Staphylococcus aureus [5]) [µM],MIC (Escherichia coli [6]) [µM],MIC (Staphylococcus aureus [7]) [µM],Activity [8] [%],Activity (Listeria monocytogenes),MIC (Streptococcus pyogenes),MIC (Staphylococcus aureus [9]) [µM],MIC (Escherichia coli [10]) [µM],MIC (Staphylococcus aureus [11]) [µM],MIC (Staphylococcus aureus [12]) [µM],MIC (Staphylococcus aureus [13]) [µM],MIC [14] [µM],Activity (Escherichia coli [15]),Activity (Escherichia coli [16]) [%],MIC (Staphylococcus aureus [17]) [µM],other results
NC[C@@H]1O[C@H](O[C@H]2[C@@H](O)[C@H](O[C@@H]3[C@@H](O)[C@H](N)C[C@H](N)[C@H]3O[C@H]3O[C@H](CN)[C@@H](O)[C@H](O)[C@H]3N)O[C@@H]2CSCCNC(=O)CCCc2ccc3ccc4cccc5ccc2c3c45)[C@H](N)[C@@H](O)[C@@H]1O,> 25,6.25,927,927,6.25,12.5,> 25,12.5,0,49%,50 µM,6.25 to 12.5,6.25,25,12.5,25,6.25,<=30%,3,–,–
NC[C@@H]1O[C@H](O[C@H]2[C@@H](O)[C@H](O[C@@H]3[C@@H](O)[C@H](N)C[C@H](N)[C@H]3O[C@H]3O[C@H](CN)[C@@H](O)[C@H](O)[C@H]3N)O[C@@H]2CNC(=O)CCCc2ccc3ccc4cccc5ccc2c3c45)[C@H](N)[C@@H](O)[C@@H]1O,> 25,12.5,–,–,12.5,12.5,> 25,12.5,5,22%,25 µM,12.5,12.5,25,12.5,25,12.5,0%,0,–,–
NC[C@@H]1O[C@H](O[C@H]2[C@@H](O)[C@H](O[C@@H]3[C@@H](O)[C@H](N)C[C@H](N)[C@H]3O[C@H]3O[C@H](CN)[C@@H](O)[C@H](O)[C@H]3N)O[C@@H]2CSCCNC(=O)Cc2ccc3ccc4cccc5ccc2c3c45)[C@H](N)[C@@H](O)[C@@H]1O,> 25,6.25,269,269,6.25,–,> 25,–,5,52%,inactive,6.25 to 12.5,6.25,25,12.5,25,6.25,–,–,12.5,MIC (Staphylococcus aureus [18]): 3.2 µM; Activity [19]: Non-Toxic; Activity [20]: 50 to 75%; MIC (Staphylococcus aureus [21]): 12.5 µM
NC[C@@H]1O[C@H](O[C@H]2[C@@H](O)[C@H](O[C@@H]3[C@@H](O)[C@H](N)C[C@H](N)[C@H]3O[C@H]3O[C@H](CN)[C@@H](O)[C@H](O)[C@H]3N)O[C@@H]2CSCCNC(=O)CCc2ccc3ccc4cccc5ccc2c3c45)[C@H](N)[C@@H](O)[C@@H]1O,–,–,–,–,–,–,–,–,0,inactive,–,–,–,–,–,–,–,inactive,–,12.5,MIC (Staphylococcus aureus [22]): 12.5 µM; MIC (Staphylococcus aureus [18]): 6.3 µM; Activity [19]: Non-Toxic; Activity [20]: 50 to 75%; MIC (Staphylococcus aureus [21]): 25 µM
NC[C@@H]1O[C@H](O[C@H]2[C@@H](O)[C@H](O[C@@H]3[C@@H](O)[C@H](N)C[C@H](N)[C@H]3O[C@H]3O[C@H](CN)[C@@H](O)[C@H](O)[C@H]3N)O[C@@H]2CNC(=O)Cc2ccc3ccc4cccc5ccc2c3c45)[C@H](N)[C@@H](O)[C@@H]1O,–,–,1280,1200 to 1280,–,–,–,–,0,inactive,–,–,–,–,–,–,–,inactive,0,> 25,MIC (Staphylococcus aureus [22]): > 25 µM; MIC (Staphylococcus aureus [18]): > 25 µM; MIC (Staphylococcus aureus [21]): > 25 µM
NC[C@@H]1O[C@H](O[C@H]2[C@@H](O)[C@H](O[C@@H]3[C@@H](O)[C@H](N)C[C@H](N)[C@H]3O[C@H]3O[C@H](CN)[C@@H](O)[C@H](O)[C@H]3N)O[C@@H]2CSCCNC(=S)NCCCCCCNC(=O)CCCc2ccc3ccc4cccc5ccc2c3c45)[C@H](N)[C@@H](O)[C@@H]1O,> 25,3.13,213,213,3.13,25,> 25,6.25,29,91%,inactive,6.25,1.56 to 3.13,50,25,25 to 50,6.25,5 - 30%,0,–,–
